ChEMBL document CHEMBL3351828, “Design and optimization of highly-selective fungal CYP51 inhibitors” (Bioorg Med Chem Lett, 2014)
Values after ≈ are worked out from the molar mass of the structure shown.

Test system: Candida albicans
Assay: Antifungal activity against Candida albicans by broth macrodilution method
Assay type: functional
Details: not given
Outline: (§1)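 MIC against standard ATCC isolates determined under CLSI guidelines, M27-A3 for yeasts. […] Units μg/mL.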
CCC(C)n1ncn(-c2ccc(N3CCN(c4ccc(OCC5COC(Cn6cncn6)(c6ccc(Cl)cc6Cl)O5)cc4)CC3)cc2)c1=O (stereo not given) [ITRACONAZOLE] showed an MIC50 of 0.016 µg/mL (≈ 0.0227 µM).
O[C@@](Cn1cnnn1)(c1ccc(F)cc1F)C(F)(F)c1ccc(-c2ccc(OCC(F)(F)F)cc2)cn1 [OTESECONAZOLE] gave an MIC50 of at most 0.001 µg/mL.
With C[C@@H](c1ncncc1F)[C@](O)(Cn1ncnn1)c1ccc(F)cc1F the MIC50 was 8 µg/mL (≈ 22.8 µM).
OC(Cn1cnnn1)(c1ccc(F)cc1F)C(F)(F)c1ccc(-c2ccc(F)cc2)cn1 (stereo not given) showed an MIC50 of 0.016 µg/mL (≈ 0.0358 µM).
O[C@@](Cn1cnnn1)(c1ccc(F)cc1F)C(F)(F)c1ccc(-c2ccc(OC(F)(F)F)cc2)cn1 gave an MIC50 of at most 0.001 µg/mL.
O[C@@](Cn1cnnn1)(c1ccc(F)cc1F)C(F)(F)c1ccc(Cl)cn1 gave an MIC50 of 0.25 µg/mL (≈ 0.645 µM).
In the case of N#Cc1ccc(-c2ccc(C(F)(F)C(O)(Cn3cnnn3)c3ccc(F)cc3F)nc2)cc1 (stereo not given), the MIC50 is reported as at most 0.016 µg/mL.
OC(Cn1cnnn1)(c1ccc(F)cc1F)C(F)(F)c1ccccn1 (stereo not given) gave an MIC50 of 0.25 µg/mL (≈ 0.708 µM).
O[C@@](Cn1cnnn1)(c1ccc(F)cc1F)C(F)(F)c1ccc(-c2ccc(Cl)cc2)cn1 gave an MIC50 of at most 0.001 µg/mL.
In the case of C[C@@H](c1ncncc1F)[C@](O)(Cn1ccnn1)c1ccc(F)cc1F, the MIC50 is reported as over 16 µg/mL.
In the case of C[C@@H](c1ncncc1F)[C@](O)(Cn1cnnc1)c1ccc(F)cc1F, the MIC50 is reported as over 16 µg/mL.
For OC(Cn1cnnn1)(c1ccc(F)cc1F)C(F)(F)c1ccc(-c2ccc(C(F)(F)F)cc2)cn1 (stereo not given), the MIC50 was at most 0.016 µg/mL.
In the case of O[C@@](Cn1cnnn1)(c1ccc(F)cc1F)C(F)(F)c1ccc(-c2ccc(C(F)(F)F)cc2)cn1, the MIC50 is reported as at most 0.001 µg/mL.
C[C@@H](c1ncncc1F)[C@](O)(Cn1cnnn1)c1ccc(F)cc1F gave an MIC50 of 1 µg/mL (≈ 2.85 µM).
Work on C[C@@H](c1ncncc1F)[C@](O)(Cn1ccnc1)c1ccc(F)cc1F yielded an MIC50 of 0.5 µg/mL (≈ 1.44 µM).
Compound OC(Cn1cnnn1)(c1ccc(F)cc1F)C(F)(F)c1ccc(OCC(F)(F)F)cn1 (stereo not given) has an MIC50 of 0.06 µg/mL (≈ 0.133 µM).
C[C@@H](c1ncncc1F)[C@](O)(Cn1cncn1)c1ccc(F)cc1F [VORICONAZOLE] showed an MIC50 of 0.06 µg/mL (≈ 0.172 µM).

Target: Cytochrome P450 2C19 (Homo sapiens, UniProt P33261)
Sequence (P33261 whole entry): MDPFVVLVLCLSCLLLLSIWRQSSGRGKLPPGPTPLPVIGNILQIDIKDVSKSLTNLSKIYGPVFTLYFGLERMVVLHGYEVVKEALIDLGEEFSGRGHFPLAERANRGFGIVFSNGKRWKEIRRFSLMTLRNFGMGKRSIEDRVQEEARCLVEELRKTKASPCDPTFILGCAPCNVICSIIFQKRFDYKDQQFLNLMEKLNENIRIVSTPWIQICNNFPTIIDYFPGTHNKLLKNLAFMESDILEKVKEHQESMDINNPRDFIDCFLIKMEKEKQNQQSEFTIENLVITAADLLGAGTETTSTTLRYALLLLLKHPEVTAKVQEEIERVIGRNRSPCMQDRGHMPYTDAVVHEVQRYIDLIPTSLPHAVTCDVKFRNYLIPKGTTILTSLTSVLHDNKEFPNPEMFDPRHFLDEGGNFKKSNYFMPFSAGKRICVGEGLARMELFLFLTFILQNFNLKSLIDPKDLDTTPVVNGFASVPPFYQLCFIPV
Assay: Inhibition of CYP2C19 (unknown origin)
Assay type: ADME
Details: not given
O[C@@](Cn1cnnn1)(c1ccc(F)cc1F)C(F)(F)c1ccc(-c2ccc(OCC(F)(F)F)cc2)cn1 [OTESECONAZOLE] showed an IC50 of 72 µM.

Test system: Candida albicans
Assay: Antifungal activity against Candida albicans R303 infected in CD-1 mouse assessed as reduction of kidney fungal burden at 20 mg/kg, po administered 2 hrs post infection on day 1 measured on day 2 relative to vehicle-treated control
Assay type: functional
Details: not given
Outline: (§2)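 Female CD-1 mice (7 weeks, 18-25 g) made neutropenic with IP cyclophosphamide (150 mg/kg) on days 4 and 1 before tail-vein inoculation with C. albicans R303. Single oral dose given 2 h after infection on day 1. Kidneys harvested day 2 and homogenized in PBS. CFU/kidney counted on SDA plates from serial dilutions. Percent reduction taken versus vehicle-treated controls. Fluconazole used as positive control.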
In the case of OC(Cn1cnnn1)(c1ccc(F)cc1F)C(F)(F)c1ccc(-c2ccc(C(F)(F)F)cc2)cn1 (stereo not given), the Efficacy is reported as 94%.

Test system: Candida albicans
Assay: Antifungal activity against Candida albicans R303 infected in CD-1 mouse assessed as reduction of kidney fungal burden at 10 mg/kg, po administered 2 hrs post infection on day 1 measured on day 2 relative to vehicle-treated control
Assay type: functional
Details: not given
Outline: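 Female CD-1 mice (7 weeks, 18-25 g) made neutropenic with IP cyclophosphamide 150 mg/kg at 4 and 1 days before tail-vein inoculation with C. albicans R303. Single oral dose 2 h post-infection on day 1. Kidneys harvested day 2, homogenized in PBS, serially diluted and plated on SDA for CFU/kidney. Read-out: percent reduction in kidney fungal burden versus vehicle-treated controls.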
With OC(Cn1cnnn1)(c1ccc(F)cc1F)C(F)(F)c1ccc(-c2ccc(F)cc2)cn1 (stereo not given) the Efficacy was 99%.
For OC(Cn1cncn1)(Cn1cncn1)c1ccc(F)cc1F [FLUCONAZOLE], the Efficacy was 99%.

Test system: not listed separately
Assay: Half life in po dosed human
Assay type: ADME, organism-based
Details: in vivo
O[C@@](Cn1cnnn1)(c1ccc(F)cc1F)C(F)(F)c1ccc(-c2ccc(OCC(F)(F)F)cc2)cn1 [OTESECONAZOLE] gave a half-life of over 24 h.

Target: Lanosterol 14-alpha demethylase (Candida albicans (strain SC5314 / ATCC MYA-2876) (Yeast), UniProt P10613)
Sequence (P10613 whole entry): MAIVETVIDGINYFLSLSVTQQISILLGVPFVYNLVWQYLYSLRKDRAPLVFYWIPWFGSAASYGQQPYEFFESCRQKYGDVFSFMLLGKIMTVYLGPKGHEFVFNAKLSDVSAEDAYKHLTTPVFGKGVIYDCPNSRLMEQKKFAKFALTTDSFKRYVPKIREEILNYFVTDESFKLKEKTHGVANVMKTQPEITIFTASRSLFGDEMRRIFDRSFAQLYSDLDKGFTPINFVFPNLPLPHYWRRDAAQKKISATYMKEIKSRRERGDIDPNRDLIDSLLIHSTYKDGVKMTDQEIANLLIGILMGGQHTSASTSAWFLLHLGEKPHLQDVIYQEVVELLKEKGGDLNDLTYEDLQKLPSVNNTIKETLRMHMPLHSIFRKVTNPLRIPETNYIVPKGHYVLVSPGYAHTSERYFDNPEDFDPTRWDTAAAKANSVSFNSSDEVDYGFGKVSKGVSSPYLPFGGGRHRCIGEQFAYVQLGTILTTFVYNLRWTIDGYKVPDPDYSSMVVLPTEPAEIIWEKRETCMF
Assay: Binding affinity to Candida albicans CYP51
Details: not given
For O[C@@](Cn1cnnn1)(c1ccc(F)cc1F)C(F)(F)c1ccc(-c2ccc(OCC(F)(F)F)cc2)cn1 [OTESECONAZOLE], the Kd was at most 0.039 µM.

Target: Cytochrome P450 3A4 (Homo sapiens, UniProt P08684)
Sequence (P08684 whole entry): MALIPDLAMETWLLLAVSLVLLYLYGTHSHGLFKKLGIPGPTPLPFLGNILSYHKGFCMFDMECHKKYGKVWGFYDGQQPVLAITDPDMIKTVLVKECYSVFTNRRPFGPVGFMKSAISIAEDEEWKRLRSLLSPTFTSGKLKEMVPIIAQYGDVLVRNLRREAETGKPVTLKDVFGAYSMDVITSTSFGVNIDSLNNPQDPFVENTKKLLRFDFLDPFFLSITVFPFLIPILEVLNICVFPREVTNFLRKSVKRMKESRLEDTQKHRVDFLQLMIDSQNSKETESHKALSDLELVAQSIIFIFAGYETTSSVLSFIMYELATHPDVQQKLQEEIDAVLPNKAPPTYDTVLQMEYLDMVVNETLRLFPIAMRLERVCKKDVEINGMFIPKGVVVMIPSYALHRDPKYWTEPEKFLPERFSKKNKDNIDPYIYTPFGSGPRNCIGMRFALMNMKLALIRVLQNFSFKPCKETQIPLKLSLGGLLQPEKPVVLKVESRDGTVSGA
Assay: Inhibition of CYP3A4 in human hepatocytes using testosterone as substrate by HPLC/MS/MS method
Assay type: ADME, cell-based, Hepatocyte
Details: not given
O[C@@](Cn1cnnn1)(c1ccc(F)cc1F)C(F)(F)c1ccc(-c2ccc(OCC(F)(F)F)cc2)cn1 [OTESECONAZOLE] showed an IC50 of 65 µM.
C[C@@H](c1ncncc1F)[C@](O)(Cn1ncnn1)c1ccc(F)cc1F showed an IC50 of 46 µM.
In the case of O[C@@](Cn1cnnn1)(c1ccc(F)cc1F)C(F)(F)c1ccc(-c2ccc(OC(F)(F)F)cc2)cn1, the IC50 is reported as 79 µM.
Compound O[C@@](Cn1cnnn1)(c1ccc(F)cc1F)C(F)(F)c1ccc(Cl)cn1 has an IC50 of 74 µM.
Compound N#Cc1ccc(-c2ccc(C(F)(F)C(O)(Cn3cnnn3)c3ccc(F)cc3F)nc2)cc1 (stereo not given) has an IC50 of 16 µM.
For OC(Cn1cnnn1)(c1ccc(F)cc1F)C(F)(F)c1ccccn1 (stereo not given), the IC50 was 136 µM.
For O[C@@](Cn1cnnn1)(c1ccc(F)cc1F)C(F)(F)c1ccc(-c2ccc(Cl)cc2)cn1, the IC50 was 36 µM.
With C[C@@H](c1ncncc1F)[C@](O)(Cn1ccnn1)c1ccc(F)cc1F the IC50 was 8 µM.
With C[C@@H](c1ncncc1F)[C@](O)(Cn1cnnc1)c1ccc(F)cc1F the IC50 was 51 µM.
Work on OC(Cn1cnnn1)(c1ccc(F)cc1F)C(F)(F)c1ccc(-c2ccc(C(F)(F)F)cc2)cn1 (stereo not given) yielded an IC50 of over 60 µM.
O[C@@](Cn1cnnn1)(c1ccc(F)cc1F)C(F)(F)c1ccc(-c2ccc(C(F)(F)F)cc2)cn1 showed an IC50 of 54 µM.
C[C@@H](c1ncncc1F)[C@](O)(Cn1cnnn1)c1ccc(F)cc1F gave an IC50 of 32 µM.
Work on C[C@@H](c1ncncc1F)[C@](O)(Cn1ccnc1)c1ccc(F)cc1F yielded an IC50 of 0.8 µM.
In the case of OC(Cn1cnnn1)(c1ccc(F)cc1F)C(F)(F)c1ccc(OCC(F)(F)F)cn1 (stereo not given), the IC50 is reported as 72 µM.

Target: Cytochrome P450 2C9 (Homo sapiens, UniProt P11712)
Sequence (P11712 whole entry): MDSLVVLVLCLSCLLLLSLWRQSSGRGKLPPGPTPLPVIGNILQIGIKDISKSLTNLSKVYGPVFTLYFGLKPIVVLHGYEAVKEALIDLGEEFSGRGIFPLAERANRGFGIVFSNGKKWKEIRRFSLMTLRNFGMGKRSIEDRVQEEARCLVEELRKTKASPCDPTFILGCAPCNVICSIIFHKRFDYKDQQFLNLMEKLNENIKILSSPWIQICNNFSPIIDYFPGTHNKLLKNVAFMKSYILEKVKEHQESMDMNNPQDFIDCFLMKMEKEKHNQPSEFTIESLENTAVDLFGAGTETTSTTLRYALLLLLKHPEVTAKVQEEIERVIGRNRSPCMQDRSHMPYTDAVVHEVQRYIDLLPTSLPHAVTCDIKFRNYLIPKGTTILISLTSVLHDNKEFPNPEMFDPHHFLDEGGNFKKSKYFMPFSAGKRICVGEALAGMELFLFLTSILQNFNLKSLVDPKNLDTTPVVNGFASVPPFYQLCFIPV
Assay: Inhibition of CYP2C9 (unknown origin)
Assay type: ADME
Details: not given
O[C@@](Cn1cnnn1)(c1ccc(F)cc1F)C(F)(F)c1ccc(-c2ccc(OCC(F)(F)F)cc2)cn1 [OTESECONAZOLE] showed an IC50 of 99 µM.

Test system: Trichophyton mentagrophytes
Assay: Antifungal activity against Trichophyton mentagrophytes infected in guinea pig dermatophytosis model assessed as mycological efficacy at 10 mg/kg, po administered for 9 days
Assay type: functional
Details: not given
Work on O[C@@](Cn1cnnn1)(c1ccc(F)cc1F)C(F)(F)c1ccc(-c2ccc(OCC(F)(F)F)cc2)cn1 [OTESECONAZOLE] yielded an Activity of 86%.

Test system: Candida albicans
Assay: Antifungal activity against Candida albicans infected in mouse candidiasis model assessed as reduction of kidney fungal burden at 10 mg/kg, po
Assay type: functional
Set-up: scale not given: the % may be the effect or the level left
Details: not given
O[C@@](Cn1cnnn1)(c1ccc(F)cc1F)C(F)(F)c1ccc(-c2ccc(OCC(F)(F)F)cc2)cn1 [OTESECONAZOLE] showed an Activity of 99%.

Test system: Trichophyton rubrum
Assay: Antifungal activity against Trichophyton rubrum by broth macrodilution method
Assay type: functional
Details: not given
Outline: as §1
CCC(C)n1ncn(-c2ccc(N3CCN(c4ccc(OCC5COC(Cn6cncn6)(c6ccc(Cl)cc6Cl)O5)cc4)CC3)cc2)c1=O (stereo not given) [ITRACONAZOLE] showed an MIC50 of 0.062 µg/mL (≈ 0.0879 µM).
Work on O[C@@](Cn1cnnn1)(c1ccc(F)cc1F)C(F)(F)c1ccc(-c2ccc(OCC(F)(F)F)cc2)cn1 [OTESECONAZOLE] yielded an MIC50 of at most 0.001 µg/mL.
In the case of O[C@@](Cn1cnnn1)(c1ccc(F)cc1F)C(F)(F)c1ccc(-c2ccc(OC(F)(F)F)cc2)cn1, the MIC50 is reported as at most 0.001 µg/mL.
O[C@@](Cn1cnnn1)(c1ccc(F)cc1F)C(F)(F)c1ccc(-c2ccc(Cl)cc2)cn1 showed an MIC50 of 0.004 µg/mL (≈ 0.00862 µM).
Work on O[C@@](Cn1cnnn1)(c1ccc(F)cc1F)C(F)(F)c1ccc(-c2ccc(C(F)(F)F)cc2)cn1 yielded an MIC50 of 0.002 µg/mL (≈ 0.00402 µM).

Test system: not listed separately
Assay: Selectivity for yeast CYP51 over human CYP51
Details: not given
With O[C@@](Cn1cnnn1)(c1ccc(F)cc1F)C(F)(F)c1ccc(-c2ccc(OCC(F)(F)F)cc2)cn1 [OTESECONAZOLE] the Selectivity ratio was over 2200.

Test system: not listed separately
Assay: Metabolic stability in human liver microsomes after 2 hrs
Assay type: ADME
Details: read-out: Stability
Compound O[C@@](Cn1cnnn1)(c1ccc(F)cc1F)C(F)(F)c1ccc(-c2ccc(OCC(F)(F)F)cc2)cn1 [OTESECONAZOLE] has a remaining at 2 h of over 99%.

Test system: not listed separately
Assay: Selectivity index, ratio of IC50 for human hepatocytes CYP3A4 to MIC for Trichophyton rubrum
Set-up: species or system Hepatocyte
Details: not given
Outline: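 CYP3A4 IC50 measured in pooled human hepatocyte microsomes with 150 μM testosterone as substrate, a concentration equal to the Km determined in the same lab. […] Selectivity index calculated as CYP3A4 IC50 (μM) divided by T. rubrum MIC (μg/mL).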
In the case of O[C@@](Cn1cnnn1)(c1ccc(F)cc1F)C(F)(F)c1ccc(-c2ccc(OCC(F)(F)F)cc2)cn1 [OTESECONAZOLE], the “Selectivity Index” value is reported as over 65000.
In the case of O[C@@](Cn1cnnn1)(c1ccc(F)cc1F)C(F)(F)c1ccc(-c2ccc(OC(F)(F)F)cc2)cn1, the “Selectivity Index” value is reported as over 79000.
With O[C@@](Cn1cnnn1)(c1ccc(F)cc1F)C(F)(F)c1ccc(-c2ccc(Cl)cc2)cn1 the “Selectivity Index” value was 9000.
In the case of O[C@@](Cn1cnnn1)(c1ccc(F)cc1F)C(F)(F)c1ccc(-c2ccc(C(F)(F)F)cc2)cn1, the “Selectivity Index” value is reported as 27000.

Test system: Candida albicans
Assay: Antifungal activity against Candida albicans R303 infected in CD-1 mouse assessed as reduction of kidney fungal burden at 50 mg/kg, po administered 2 hrs post infection on day 1 measured on day 2 relative to vehicle-treated control
Assay type: functional
Details: not given
Outline: as §2
Compound O[C@@](Cn1cnnn1)(c1ccc(F)cc1F)C(F)(F)c1ccc(Cl)cn1 has an Efficacy of 100%.
Compound N#Cc1ccc(-c2ccc(C(F)(F)C(O)(Cn3cnnn3)c3ccc(F)cc3F)nc2)cc1 (stereo not given) has an Efficacy of 100%.
In the case of OC(Cn1cnnn1)(c1ccc(F)cc1F)C(F)(F)c1ccccn1 (stereo not given), the Efficacy is reported as 98%.
Work on OC(Cn1cnnn1)(c1ccc(F)cc1F)C(F)(F)c1ccc(OCC(F)(F)F)cn1 (stereo not given) yielded an Efficacy of 81%.
